Active and inactive are the calls of the source. No cut-off for these calls is given here.
Columns and labels:
Klebsiella pneumoniae [1] = test: Antibacterial activity against Klebsiella pneumoniae B9 assessed as inhibition of bacterial growth incubated for 16 hrs by broth microdilution method; assay type: functional
Method in brief: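 Broth microdilution in CAMHB. Six-hour culture diluted to 5×10^5 CFU/mL, compound added from DMSO stock, two-fold serial dilution. MIC is the lowest concentration giving 90% growth inhibition versus untreated wells. Run in duplicate, repeated at least twice.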

Klebsiella pneumoniae [2] = test: Potentiation of colistin-induced antibacterial activity against colistin resistant Klebsiella pneumoniae B9 assessed as colistin MIC at 5 uM incubated for 16 hrs by broth microdilution method; assay type: functional
Method in brief: (§1)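 Bacteria grown 6 h in CAMHB, diluted to 5×10^5 CFU/mL. Fixed adjuvant concentration added from DMSO stock; an undosed aliquot gives the colistin MIC alone. Colistin serially two-fold diluted in the compound-dosed suspension. MIC taken at 90% growth inhibition versus untreated wells. Fold change is colistin MIC alone over MIC with adjuvant. Duplicate, repeated at least twice.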

Klebsiella pneumoniae [3] = test: Potentiation of colistin-induced antibacterial activity against colistin-resistant Klebsiella pneumoniae B9 assessed as fold change in colistin MIC at 5 uM incubated for 16 hrs by broth microdilution method; assay type: functional; method in brief: as §1
Klebsiella pneumoniae [4] = test: Potentiation of colistin-induced antibacterial activity against colistin-resistant Klebsiella pneumoniae B9 assessed as colistin MIC at 3 uM incubated for 16 hrs by broth microdilution method; assay type: functional; method in brief: as §1
Klebsiella pneumoniae [5] = test: Potentiation of colistin-induced antibacterial activity against colistin-resistant Klebsiella pneumoniae B9 assessed as fold change in colistin MIC at 3 uM incubated for 16 hrs by broth microdilution method; assay type: functional; method in brief: as §1
Klebsiella pneumoniae [6] = test: Potentiation of colistin-induced antibacterial activity against colistin-resistant Klebsiella pneumoniae B9 assessed as colistin MIC at 1 uM incubated for 16 hrs by broth microdilution method; assay type: functional; method in brief: as §1
Klebsiella pneumoniae [7] = test: Potentiation of colistin-induced antibacterial activity against colistin-resistant Klebsiella pneumoniae B9 assessed as fold change in colistin MIC at 1 uM incubated for 16 hrs by broth microdilution method; assay type: functional; method in brief: as §1
Klebsiella pneumoniae [8] = test: Potentiation of colistin-induced antibacterial activity against colistin resistant Klebsiella pneumoniae C3 assessed as colistin MIC at 5 uM incubated for 16 hrs by broth microdilution method; assay type: functional; method in brief: as §1
Klebsiella pneumoniae [9] = test: Potentiation of colistin-induced antibacterial activity against colistin resistant Klebsiella pneumoniae F9 assessed as colistin MIC at 5 uM incubated for 16 hrs by broth microdilution method; assay type: functional; method in brief: as §1
Klebsiella pneumoniae [10] = test: Potentiation of colistin-induced antibacterial activity against colistin resistant Klebsiella pneumoniae I2 assessed as colistin MIC at 5 uM incubated for 16 hrs by broth microdilution method; assay type: functional; method in brief: as §1
Klebsiella pneumoniae [11] = test: Potentiation of colistin-induced antibacterial activity against colistin resistant Klebsiella pneumoniae F2210291 harbouring mcr-1 gene assessed as colistin MIC at 5 uM incubated for 16 hrs by broth microdilution method; assay type: functional; method in brief: as §1
Acinetobacter baumannii [12] = test: Antimicrobial activity against colistin resistant Acinetobacter baumannii 3941 assessed as inhibition of microbial growth incubated for 16 hrs by broth microdilution method; assay type: functional, organism-based
Method in brief: (§2)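 Bacteria grown 6 h in cation-adjusted Mueller Hinton broth (CAMHB), subcultured to 5×10^5 CFU/mL. Compound added from DMSO stock and serially two-fold diluted in the culture. Incubated stationary at 37 °C for 16 h. MIC taken as the lowest concentration giving 90% growth inhibition versus untreated wells. Duplicate, repeated at least twice.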

Escherichia coli [13] = test: Antimicrobial activity against colistin resistant Escherichia coli 25922 harbouring mcr-1 gene assessed as inhibition of microbial growth incubated for 16 hrs by broth microdilution method; assay type: functional, organism-based; method in brief: as §2
Pseudomonas aeruginosa [14] = test: Antimicrobial activity against colistin resistant Pseudomonas aeruginosa TRPA 162 assessed as inhibition of microbial growth incubated for 16 hrs by broth microdilution method; assay type: functional, organism-based; method in brief: as §2
Acinetobacter baumannii [15] = test: Potentiation of colistin-induced antimicrobial activity against colistin resistant Acinetobacter baumannii 3941 assessed as assessed as colistin MIC at 5 uM incubated for 16 hrs by broth microdilution method; assay type: functional; method in brief: as §1
Pseudomonas aeruginosa [16] = test: Potentiation of colistin-induced antimicrobial activity against colistin-resistant Pseudomonas aeruginosa TRPA 162 assessed as colistin MIC at 5 uM incubated for 16 hrs by broth microdilution method; assay type: functional; method in brief: as §1
Escherichia coli [17] = test: Potentiation of colistin-induced antimicrobial activity against colistin resistant Escherichia coli 25922 harbouring mcr-1 gene assessed as colistin MIC at 5 uM incubated for 16 hrs by broth microdilution method; assay type: functional; method in brief: as §1
Klebsiella pneumoniae [18] = test: Antibacterial activity against Klebsiella pneumoniae B9 assessed as inhibition of bacterial growth at 5 uM measured upto 24 hrs by time-kill assay; assay type: functional, organism-based
Method in brief: (§3)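 Overnight CAMHB culture subcultured to 5×10^5 CFU/mL in fresh CAMHB, split into 4 mL aliquots. Dosed with carrier only, adjuvant, colistin, or adjuvant plus colistin. Shaken at 37 °C. At 2, 4, 6, 8 and 24 h, 100 µL sampled, ten-fold serially diluted in CAMHB up to 7 times, plated on LB Lennox agar, incubated overnight at 37 °C, colonies counted.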

Klebsiella pneumoniae [19] = test: Synergistic antibacterial activity against Klebsiella pneumoniae B9 assessed as reduction in colony forming unit measured per ml at 5 uM measured after 8 hrs in the presence of 0.5 ug/ml of colistin by time-kill assay; assay type: functional; method in brief: as §3
Klebsiella pneumoniae [20] = test: Synergistic antibacterial activity against Klebsiella pneumoniae B9 assessed as reduction in colony forming unit measured per ml at 5 uM measured after 2 hrs in the presence of 2 ug/ml of colistin by time-kill assay; assay type: functional; method in brief: as §3
Klebsiella pneumoniae [21] = test: Synergistic antibacterial activity against Klebsiella pneumoniae B9 assessed as reduction in colony forming unit measured per ml at 5 uM measured after 24 hrs in the presence of 2 ug/ml of colistin by time-kill assay; assay type: functional; method in brief: as §3
Klebsiella pneumoniae [22] = test: Synergistic antibacterial activity against Klebsiella pneumoniae B9 assessed as reduction in colony forming unit at 5 uM measured at 6 to 24 hrs in the presence of 4 ug/ml of colistin by time-kill assay; assay type: functional, organism-based; details: time 6-24 hrs; method in brief: as §3
[23] = Hemolytic activity in sheep RBC assessed as hemolysis upto 400 uM incubated for 1 hrs by UV-Vis spectrophotometric analysis; assay type: toxicity, cell-based, Ovis aries; details: erythrocyte
Method in brief: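 Defibrinated sheep blood cells washed three times in PBS by centrifugation (10 min, 10,000 rpm), resuspended in 10 mL PBS, compound added. PBS served as 0% lysis and 1% Triton X-100 as 100% lysis. Shaken at 200 rpm, 37 °C, 1 h, then centrifuged. Supernatant diluted 40-fold in water, absorbance read at 540 nm.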

Klebsiella pneumoniae [24] = test: Induction of drug resistance in colistin-resistant Klebsiella pneumoniae B9 assessed as lipid A modification of LPS at 5 uM incubated for 8 hrs by MALDI-TOF analysis; assay type: functional, organism-based
Method in brief: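 K. pneumoniae B9 grown 18 h at 37 °C in CAMHB, subcultured to 1×10^6 CFU in 120 mL CAMHB. Left untreated or dosed at 5 μM for 8 h, in duplicate. Cells pelleted, washed with endotoxin-free water, and extracted on-plate with 70% citric acid at 110 °C for 30 min. Norharmane matrix applied, then MALDI-TOF in negative ion mode.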

O=C1Nc2cc(Br)ccc2/C1=C1/Nc2cc(Cl)ccc2/C1=N\O
MIC (Klebsiella pneumoniae [1]): > 200 µM | MIC (Klebsiella pneumoniae [2]): 0.5 µg/mL | fold change (FC) (Klebsiella pneumoniae [3]): 1024 | MIC (Klebsiella pneumoniae [4]): 1 µg/mL | fold change (FC) (Klebsiella pneumoniae [5]): 256 | MIC (Klebsiella pneumoniae [6]): 16 µg/mL | fold change (FC) (Klebsiella pneumoniae [7]): 32 | MIC (Klebsiella pneumoniae [8]): 1 µg/mL | MIC (Klebsiella pneumoniae [9]): 2 µg/mL | MIC (Klebsiella pneumoniae [10]): 2 µg/mL | MIC (Klebsiella pneumoniae [11]): 1 µg/mL | Activity (Acinetobacter baumannii [12]): inactive | Activity (Escherichia coli [13]): inactive | Activity (Pseudomonas aeruginosa [14]): inactive | MIC (Acinetobacter baumannii [15]): > 16 µg/mL | MIC (Pseudomonas aeruginosa [16]): > 16 µg/mL | MIC (Escherichia coli [17]): 2 µg/mL | Activity (Klebsiella pneumoniae [18]): inactive | log(activity) (Klebsiella pneumoniae [19]): 1 | log(activity) (Klebsiella pneumoniae [20]): 2 | log(activity) (Klebsiella pneumoniae [21]): 1 | Activity (Klebsiella pneumoniae [22]): Active | Activity [23]: Non-Toxic | Activity (Klebsiella pneumoniae [24]): inactive
